GPR7 antagonist = GPR7 receptor antagonists, primary screen, cell-based, fluorescence, single concentration. GPR7-expressing cells, fluorescence antagonist assay. AID 1861, 2009. Neuropeptides B/W receptor type 1 (Homo sapiens), P48145. inhibition, % at 4.4 µM. 290,000 tested, 1.1% active; in the data active = inhibition above about 16%, passing the limit was not always enough;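 note: cells stimulated with the agonist NPW; 0% = agonist with vehicle and 100% = vehicle without agonist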
TAAR1 antagonist = human TAAR1 antagonists, primary screen, Fluo-8 calcium fluorescence, CHO RD-HGA16 cells; Trace amine-associated receptor 1 (Homo sapiens), Q96RJ0; antagonist; inhibition, % at 3 µM; 360,000 tested, 1.5% active; AID 624466, 2012;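 active = inhibition above a per-plate cutoff, the mean inhibition of test compounds on that plate plus 3 SD, cut at about 49% in these data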;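 note: 0% = DMSO plus EC80 beta-PEA response and 100% = DMSO alone without agonist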
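Test system: RD-HGA16 CHO cells with stable hTAAR1 and Gα16 / Probe or stimulus: EC80 β-phenethylamine stimulus / Times: seeding 17-24 h prior, 75-min 37 °C, 30-min RT dye loading / Detection: Fluo-8 calcium-sensitive fluorescence / Read-out basis: % inhibition scaled between DMSO and EC80 PEA controls / Repeats: singlicate, one well per test compound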
TAAR1 agonist = human TAAR1 agonists, primary screen, Fluo-8 calcium fluorescence, CHO RD-HGA16 cells; Trace amine-associated receptor 1 (Homo sapiens), Q96RJ0; vehicle wells 0%, saturating PEA agonist 100%; activation, % at 3 µM; 360,000 tested, 0.99% active;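 active = activation above the mean activation of all test compounds in the run plus 3 SD, cut at about 38% in these data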
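Assay system: CHO-derived RD-HGA16 cells with stable Gα16 and human TAAR1; timing: 17-24 h seeding, 75 min 37 °C dye, 30 min RT; read-out: % activation from peak over basal fluorescence ratio, DMSO-to-PEA scaled; measured by: kinetic Fluo-8 calcium fluorescence; benchmarks: low control DMSO, high control PEA (EC100); doses: 3 µM single concentration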
OX1R antag-1 = antagonists of human orexin 1 receptor (OX1R) | Orexin/Hypocretin receptor type 1 (Homo sapiens), O43613 | OX1R-expressing cells, FRET antagonist read-out | inhibition, % at 6.6 µM | 330,000 tested, 1.8% active; in the data active = inhibition mostly above about 38%, no sharp cut-off; inactive = mostly below about 40%;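 note: 0% = agonist challenge alone and 100% = reference antagonist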
Target sequence (O43613 whole entry, looked up): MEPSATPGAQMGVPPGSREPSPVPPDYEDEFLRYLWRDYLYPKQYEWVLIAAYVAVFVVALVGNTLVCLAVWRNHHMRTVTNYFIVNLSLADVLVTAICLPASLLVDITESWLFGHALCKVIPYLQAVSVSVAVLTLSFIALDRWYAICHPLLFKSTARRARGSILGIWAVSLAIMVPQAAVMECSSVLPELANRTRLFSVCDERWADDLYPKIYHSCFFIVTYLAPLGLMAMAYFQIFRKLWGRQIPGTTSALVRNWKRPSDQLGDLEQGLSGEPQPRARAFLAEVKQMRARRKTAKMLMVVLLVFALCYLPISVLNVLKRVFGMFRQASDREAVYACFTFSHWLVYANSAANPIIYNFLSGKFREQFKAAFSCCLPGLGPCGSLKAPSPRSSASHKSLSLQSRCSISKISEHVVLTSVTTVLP
OX1R antag-2 = OX1R (HCRTR1) antagonists, primary screen, fluorescence, CHO/OX1R cells, Fluo-8 calcium, orexin A. 330,000 tested, 0.43% active. inhibition, % at 5 µM. Fluo-8 calcium fluorescence. Orexin/Hypocretin receptor type 1 (Homo sapiens), O43613. AID 434989, 2010;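 active = inhibition above its plate's threshold, mean inhibition of all tested compounds on the plate plus 3 SD, cut at about 37% in these data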;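 note: 0% = orexin A challenge wells and 100% = SB-334867-A antagonist wells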
CHO parental Ca = ATP-evoked calcium signal inhibitors, parental CHO, primary screen, counter-screen for OX1R antagonist project, cell-based, fluorescence, Fluo-8 calcium dye. 330,000 tested, 0.63% active. parental CHO-K1, ATP-induced calcium, Fluo-8 fluorescence. inhibition, % at 5.6 µM;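 active = inhibition above that plate's mean sample inhibition plus 3 SD, cut at about 26% in these data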;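 note: 0% = ATP-challenged DMSO wells and 100% = DMSO wells without ATP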
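Test system: untransfected parental CHO cell line. Compound: one dose, 5.6 µM nominal. Detection: intracellular calcium via Fluo-8 no-wash fluorescent dye. Measure: % inhibition. Benchmarks: ATP-challenged DMSO wells low, unchallenged DMSO wells high.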
TAAR1 ag confirm = human TAAR1 agonists, retest of hits, confirmation, Fluo-8 calcium fluorescence, CHO RD-HGA16 cells; activation, % at 3 µM; shares compounds with TAAR1 agonist; 2,400 tested, 82% active; scaled: DMSO 0%, maximal phenethylamine 100%;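 active = activation above a cutoff set at the run's mean compound activation plus 3 SD, cut at about 39% in these data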
Ga16 nonsel ag = nonselective calcium mobilization agonists, CHO-Ga16 cells, counter-screen for hTAAR1 agonist project, cell-based, fluorescence, CHO-Ga16 parental line. shares compounds with TAAR1 agonist. Fluo-8 calcium fluorescence; normalized to maximal ATP response, DMSO zero. activation, % at 3 µM. 2,400 tested, 50% active. AID 651787, 2012;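 active = activation above the run cutoff, the mean activation over all tested wells plus 3 SD, cut at about 12% in these data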;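 note: 0% = DMSO wells and 100% = maximal ATP response on the peak over basal ratio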
TAAR1 desens = TAAR1 desensitization by agonist hits, confirmation, counter-screen for TAAR1 agonist project, cell-based, fluorescence, tachyphylaxis; shares compounds with TAAR1 agonist; 2,400 tested, 46% active; inhibition, % at 3 µM; CHO RD-HGA16 hTAAR1, Fluo-8 calcium, beta-PEA response inhibition; AID 651951, 2012;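 active = inhibition above the run cutoff, the mean inhibition of all test compounds plus 3 SD, cut at about 49% in these data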;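 note: beta-PEA stimulus applied at its EC80; loss of beta-PEA calcium signal after compound pretreatment read as receptor desensitization; 0% = DMSO with beta-PEA at EC80 and 100% = DMSO alone without agonist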
Ga16 nonsel ant = inhibition of ATP-evoked calcium response in CHO-Ga16 cells, counter-screen for TAAR1 agonist project, cell-based, fluorescence | shares compounds with TAAR1 agonist | CHO-Ga16 ATP-induced calcium, Fluo-8 fluorescence | inhibition, % at 3 µM | 2,400 tested, 39% active | AID 651952, 2012;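 active = inhibition above the plate's mean compound inhibition plus 3 SD, computed per plate, cut at about 22% in these data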;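 note: 0% = EC80 ATP with DMSO and 100% = DMSO wells without ATP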
* marks the source's active call; other numbers are inactive results. Most compounds without a hit are left out; they make up all but 4.6% or so of the library.

Screening CCOC(=O)c1c(NC(=O)CSc2nc3cc(Cl)ccc3s2)sc(C(C)=O)c1C returned GPR7 antagonist 7, TAAR1 antagonist -15, TAAR1 agonist -1, OX1R antag-1 6, OX1R antag-2 -13 and CHO parental Ca -7.
`O=C(O)CCC(=O)NCC1OCCc2ccccc21` (configuration not stated) gave GPR7 antagonist -5, TAAR1 antagonist 7, TAAR1 agonist 54*, OX1R antag-1 21, OX1R antag-2 5, CHO parental Ca -3, TAAR1 ag confirm 16, Ga16 nonsel ag 2, TAAR1 desens 13 and Ga16 nonsel ant 8.
`CN(C(=O)COC(=O)c1cc([N+](=O)[O-])ccc1N1CCOCC1)C1CCCCC1` gave TAAR1 antagonist 4 and TAAR1 agonist 2.
Screening Cc1cc(C(=O)CCl)c(C)n1CCc1ccccc1 returned GPR7 antagonist 2, TAAR1 antagonist 47, TAAR1 agonist 64*, OX1R antag-1 11, OX1R antag-2 -23, CHO parental Ca -22, TAAR1 ag confirm 71*, Ga16 nonsel ag 7, TAAR1 desens 66* and Ga16 nonsel ant 7.
`CC1Cc2ccccc2N1C(=O)c1cccnc1` (configuration not stated) gave GPR7 antagonist -8, TAAR1 antagonist 20, TAAR1 agonist 5, OX1R antag-1 10, OX1R antag-2 0 and CHO parental Ca -7.
For O=C(Nc1ccc(Cl)cc1C(F)(F)F)c1ccc(Cl)cc1 the results were GPR7 antagonist 1, TAAR1 antagonist 31, TAAR1 agonist 75*, OX1R antag-1 24, OX1R antag-2 -11, CHO parental Ca 10, TAAR1 ag confirm 20, Ga16 nonsel ag -1, TAAR1 desens 19 and Ga16 nonsel ant 9.
C(=NNc1nnn(Cc2ccccc2)n1)c1ccccc1 was read as TAAR1 antagonist 22, TAAR1 agonist 54*, TAAR1 ag confirm 8, Ga16 nonsel ag 2, TAAR1 desens 4 and Ga16 nonsel ant 6.
Screening O=C(NCCS(=O)(=O)NCCc1ccccc1)c1ccc2c(c1)OCO2 returned OX1R antag-1 13, OX1R antag-2 -13, CHO parental Ca -4, Ga16 nonsel ag 0 and Ga16 nonsel ant 7.
C[C@H](CO)N1C[C@H](C)[C@H](CN(C)Cc2ccc(F)cc2)Oc2ncc(Br)cc2C1=O was read as TAAR1 antagonist -9 and TAAR1 agonist 2.
`CC(NC(=O)c1ccccc1NC(=O)CN1CCN(c2ccccc2O)CC1)c1ccccc1` (configuration not stated) gave TAAR1 antagonist 36, TAAR1 agonist 25, OX1R antag-1 4, OX1R antag-2 4 and CHO parental Ca -28.

Compound activity from PubChem.
